Laboratory results as given in ChEMBL document CHEMBL5715960, “Epigenetic Co-Deregulation of EZH2/TET1 is a Senescence-Countering, Actionable Vulnerability in Triple-Negative Breast Cancer” (Theranostics, 2019).
Calls of active or inactive are those of the source. The rule behind the calls is not given here.

Columns and labels:
MDA-MB-453 [1] = assay: Antiproliferative activity against human MDA-MB-453 cells at 0.5 to 2 uM for 2 days by Guava viacount assay; type: functional, cell-based; conditions: dose 0.5-2 µM, time 2.0 day
Outline: (§1)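 Cells plated at 2 × 10^4 (24-well) or 1 × 10^5 (12-well), exposed to a range of GSK343 concentrations for 2 days against DMSO solvent control; cell number and viability read by Guava ViaCount flow cytometry, relative to DMSO. Triplicate; mean ± SD.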

MCF7 [2] = assay: Cytotoxicity against human MCF7 cells at 0.5 to 2 uM for 2 days by Guava viacount assay; type: toxicity, cell-based; conditions: mcf7, 48 h, dose 0.5-2 µM, time 2 day; outline: as §1
MDA-MB-453 [3] = assay: Antiproliferative activity against human MDA-MB-453 cells assessed as increase in cell death at 10 uM for 2 days by Guava viacount assay; type: functional, cell-based; conditions: time 2.0 day; outline: as §1
MDA-MB-361 = assay: Cytotoxicity against human MDA-MB-361 cells assessed as increase in cell death at 10 uM for 2 days by Guava viacount assay; type: toxicity, cell-based; conditions: mda-mb-361, 48 h, time 2 day; outline: as §1
MDA-MB-231 [4] = assay: Induction of cell cycle arrest in human MDA-MB-231 cells assessed as accumulation of cells at G1 phase measured at 2 uM by BrdU/PI staining based flow cytometric analysis (reference value: 51.5%); type: functional
MDA-MB-436 [5] = assay: Induction of cell cycle arrest in human MDA-MB-436 cells assessed as accumulation of cells at G1 phase measured at 2 uM by BrdU/PI staining based flow cytometric analysis (reference value: 48.3%); type: functional
MDA-MB-231 [6] = assay: Antiproliferative activity against human MDA-MB-231 cells assessed as downregulation of cyclin A by immunoblot analysis; type: functional, cell-based
Outline: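 Cells exposed to GSK343 at 2 µM (standard level unless stated otherwise), lysed and immunoblotted; α-tubulin and total H3 as loading controls.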

MDA-MB-231 [7] = assay: Upregulation of TP53 gene in human MDA-MB-231 cells at 2 uM by qRT-PCR analysis; type: functional, cell-based
Outline: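 Relative transcript levels measured by qRT-PCR in cells treated with 2 µM inhibitor, normalised to DMSO-treated control cells. Triplicate experiments unless stated otherwise; mean ± SD reported; unpaired two-tailed Student's t-test at p < 0.05.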

MCF7 [8] = assay: Effect on human MCF7 cells assessed as increase in TET1 transcription by qRT-PCR analysis; type: functional, cell-based
Outline: (§2)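 qRT-PCR of TET1, TET2 and TET3 transcripts in breast cancer cells exposed to GSK343 (2 µM unless otherwise indicated), shown relative to DMSO-treated cells. Mean ± SD, triplicate unless stated.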

BT-474 [9] = assay: Effect on human BT-474 cells assessed as increase in TET2 transcription by qRT-PCR analysis; type: functional, cell-based; outline: as §2
BT-474 [10] = assay: Effect on human BT-474 cells assessed as increase in TET3 transcription by qRT-PCR analysis; type: functional, cell-based; outline: as §2
MDA-MB-231 [11] = assay: Effect on human MDA-MB-231 cells assessed as increase in global 5hmc level by dot analysis; type: functional, cell-based
Outline: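 Global 5hmC measured by dot blot on genomic DNA from cells given GSK343 or carrying EZH2 knock-down, with DMSO or scrambled shRNA as controls. DNA denatured in 0.1 M NaOH at 99 °C for 5 min, then neutralized with ammonium sulfate pH 7.0. 5 µg spotted, UV-crosslinked, probed with anti-5hmC for 1 h at room temperature, ECL detection, dot intensity quantified. Mean ± SD.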

MDA-MB-231 [12] = assay: Downregulation of EZH2 in human MDA-MB-231 cells at 2 uM for 2 days by immunoblot analysis; type: functional, cell-based; conditions: time 2.0 day
MDA-MB-231 [13] = assay: Downregulation of E2F1 in human MDA-MB-231 cells at 2 uM for 2 days by immunoblot analysis; type: functional, cell-based; conditions: time 2.0 day
MDA-MB-436 [14] = assay: Effect on […] in human MDA-MB-436 cells assessed as repression in TET1 promoter H3K27me3 by ChiP-qPCR analysis; type: functional, cell-based
Outline: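 ChIP-qPCR on MDA-MB-231 and MDA-MB-436 cells exposed to GSK343 or DMSO. Chromatin pulled down with anti-H3K27me3 antibody and amplified with primers specific for the TET1 promoter. Input (no immunoprecipitation) serves as internal control and anti-IgG as negative control. Mean ± SD, triplicate unless stated.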

MDA-MB-231 [15] = assay: Antiproliferative activity in human MDA-MB-231 cells expressing vector assessed as increase in SA-beta-gal positive cells by SA-beta-gal staining analysis (reference value: 6.5+/-4%); type: functional
MDA-MB-231 [16] = assay: Effect on human MDA-MB-231 cells assessed as decrease in H3K27me3 level at 2 uM in presence of adriamycin by immunoblot analysis; type: functional, cell-based
Outline: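 Immunoblot of MDA-MB-231 and MCF7 lysates after 0.005 µg/ml adriamycin with or without 2 µM GSK343, or DMSO. α-Tubulin and total H3 used as loading controls.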

MDA-MB-231 [17] = assay: Effect on human MDA-MB-231 cells assessed as apoptotic phenotype by measuring increase in PUMA expression level at 2 uM in presence of adriamycin by immunoblot analysis; type: functional, cell-based
Outline: (§3)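 Immunoblot of cell lysates after 0.05 µg/ml adriamycin alone, with 2 µM GSK343, or DMSO. α-Tubulin and total H3 used as loading controls.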

MDA-MB-231 [18] = assay: Effect on human MDA-MB-231 cells assessed as apoptotic phenotype by measuring increase in BAX expression level at 2 uM in presence of adriamycin by immunoblot analysis; type: functional, cell-based; outline: as §3
MDA-MB-436 [19] = assay: Effect on human MDA-MB-436 cells assessed as apoptotic phenotype by measuring increase in BIM expression level at 2 uM in presence of adriamycin by immunoblot analysis; type: functional, cell-based; outline: as §3
MDA-MB-231 [20] = assay: Antiproliferative activity in human MDA-MB-231 cells assessed as increase in C12FDG based fluorescent SA-beta-gal positive cells at 2 uM in presence of adriamycin by FACS analysis; type: functional, cell-based
Outline: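 Cells given 0.005 µg/ml adriamycin with or without 2 µM GSK343, or DMSO; SA-β-gal activity detected with C12FDG fluorescent substrate by flow cytometry, reported as percent positive cells. Mean ± SD.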

MDA-MB-231 [21] = assay: Induction of apoptosis in human MDA-MB-231 cells assessed as decrease in accumulation of cells at S phase in presence of adriamycin by BrdU/PI-based cell cycle analysis; type: functional
Outline: (§4)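 Cell cycle by BrdU/PI staining and flow cytometry, giving G1, S and G2 fractions. Cells received 0.005 µg/ml adriamycin with or without 2 µM GSK343, or DMSO. Mean ± SD.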

MDA-MB-436 [22] = assay: Induction of apoptosis in human MDA-MB-436 cells assessed as decrease in accumulation of cells at S phase in presence of adriamycin by BrdU/PI-based cell cycle analysis; type: functional; outline: as §4
MDA-MB-231 [23] = assay: In vivo activation of TET1 in Crl:NU-Foxn1-nu/nu mouse xenografted with human MDA-MB-231 cells at 5 mg/kg, ip in presence of adriamycin treated for 21 days; type: functional, organism-based; conditions: time 21.0 day
MDA-MB-436 [24] = assay: Effect on human MDA-MB-436 cells assessed as increase in TET1 mRNA level by qRT-PCR analysis
MDA-MB-231 [25] = assay: Effect on human MDA-MB-231 cells assessed as increase in TET1 protein level by qRT-PCR analysis

`CCCc1cc(C)[nH]c(=O)c1CNC(=O)c1cc(-c2ccnc(N3CCN(C)CC3)c2)cc2c1cnn2C(C)C` was tested, and the Activity (MDA-MB-453 [1]) was “Active”, the Activity (MCF7 [2]) was “Non-Toxic” and the Activity (MDA-MB-453 [3]) was “Active”. For the same molecule, the Activity (MDA-MB-361) was “Non-Toxic”, the Activity (MDA-MB-231 [4]) was 76.8% and the Activity (MDA-MB-436 [5]) was 71.1%. The Activity (MDA-MB-231 [6]) was “Active”, the Activity (MDA-MB-231 [7]) was “Active” and the Activity (MCF7 [8]) was “inactive”. For the same molecule, the Activity (BT-474 [9]) was “inactive”, the Activity (BT-474 [10]) was “inactive” and the Activity (MDA-MB-231 [11]) was “Active”. For the same molecule, the Activity (MDA-MB-231 [12]) was “Active”, the Activity (MDA-MB-231 [13]) was “Active” and the Activity (MDA-MB-436 [14]) was “Active”. The Activity (MDA-MB-231 [15]) was 45.6%, the Activity (MDA-MB-231 [16]) was “Active” and the Activity (MDA-MB-231 [17]) was “Active”. For the same molecule, the Activity (MDA-MB-231 [18]) was “Active”, the Activity (MDA-MB-436 [19]) was “Active” and the Activity (MDA-MB-231 [20]) was “Active”. The Activity (MDA-MB-231 [21]) was “Active”, the Activity (MDA-MB-436 [22]) was “Active” and the Activity (MDA-MB-231 [23]) was “Active”. The Activity (MDA-MB-436 [24]) was “Active” and the Activity (MDA-MB-231 [25]) was “Active”.
